# Most compounds without a hit are left out; they make up all but 1.8% or so of the library.
# STEP inh – STEP (human) phosphatase inhibition | P54829 | inhibition, % at 20 µM | recombinant STEP, OMFP fluorogenic substrate, fluorescence | hit rate 0.25% among 360,000;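 active = inhibition at 20 µM, scaled per plate between control wells, above about 37%, limit read from the data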;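 note: 0% = DMSO with enzyme and substrate and 100% = substrate only without enzyme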
# Target sequence (P54829 whole entry, looked up): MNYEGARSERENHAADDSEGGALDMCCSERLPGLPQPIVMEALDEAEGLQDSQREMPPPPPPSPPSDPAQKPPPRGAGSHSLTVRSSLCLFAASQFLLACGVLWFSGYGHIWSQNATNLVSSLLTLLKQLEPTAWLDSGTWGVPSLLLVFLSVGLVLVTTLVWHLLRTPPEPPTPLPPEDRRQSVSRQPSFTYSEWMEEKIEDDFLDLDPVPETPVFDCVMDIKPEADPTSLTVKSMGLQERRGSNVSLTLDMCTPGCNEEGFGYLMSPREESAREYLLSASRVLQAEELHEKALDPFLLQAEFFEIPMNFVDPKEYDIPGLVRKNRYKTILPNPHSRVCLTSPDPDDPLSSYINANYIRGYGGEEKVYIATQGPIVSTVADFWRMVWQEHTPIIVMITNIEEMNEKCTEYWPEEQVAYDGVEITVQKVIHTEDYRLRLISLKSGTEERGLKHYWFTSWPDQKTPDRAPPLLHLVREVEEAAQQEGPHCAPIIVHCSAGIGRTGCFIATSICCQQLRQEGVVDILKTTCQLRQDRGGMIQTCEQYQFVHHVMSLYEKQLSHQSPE
#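 System: isolated STEP enzyme; schedule: 20 min enzyme reaction at room temperature, protected from light; medium: Bis-Tris buffer pH 6.0, 2.5 mM DTT, 0.005% Tween 20; signal: fluorescence, 480/540 nm; dosing: single compound dose of 20 µM, 1% DMSO final; also added: OMFP substrate, 25 µM final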
# DNMT1 inh – inhibitors of human DNMT1; hit rate 0.83% among 360,000; AID 588458; P26358; inhibition (reported as % activation of signal), % at 10 µM; DNMT1 molecular beacon, Hinp1I cleavage, fluorescence; in the data active = inhibition above about 50%
# Scp1 inh – blocks human Scp-1 phosphatase activity; inhibition, % at 20 µM; Q9GZU7; hit rate 0.88% among 340,000; Recombinant Scp1, phosphopeptide, malachite green phosphate absorbance; AID 493091;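 active = inhibition above about 50% at 20 µM, limit read from the data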;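 note: plate controls were DMSO wells with enzyme for no effect and wells lacking enzyme for full effect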
#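 Material – SCP-1 phosphatase catalytic domain, residues 76-261 · Buffer or medium – Acidic Tris acetate buffer with magnesium and detergent · Also added – Phospho 17-mer peptide substrate · Compound – single 20 µM dose, 1% DMSO · Times – 45 min room-temperature reaction, 5 min colour, 30 min stabiliser · Technique – Phosphate-binding colour reagent, absorbance read at 630 nm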
# HKDC1 inh – HKDC1 (human) hexokinase inhibition | Q2TB90 | recombinant HKDC1, G6PDH/diaphorase resazurin coupled fluorescence | inhibition, % at 20 µM | hit rate 0.16% among 340,000;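 active = inhibition above about 35% when tested at 20 µM, limit read from the data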;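 note: plate controls were DMSO wells with enzyme for no effect and DMSO wells lacking enzyme for full effect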
#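 Material: recombinant HKDC1 hexokinase; Amount: HKDC1 at 5 µg/mL; Medium: Tris pH 8.0 buffer with MgCl2, Tween-20, BSA, BME; Schedule: 90 min reaction incubation at room temperature, dark; Technique: coupled resazurin fluorescence, excitation 525 nm, emission 613 nm.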
# SUMO1-SIM PPI – SUMO1-SIM interaction modulation | P63165 | SUMO1 binding to a labelled peptide, TR-FRET, 1 h | inhibition, % at 20 µM | hit rate 0.33% among 360,000; in the data active = inhibition above about 37%
# Target sequence (P63165 whole entry, looked up): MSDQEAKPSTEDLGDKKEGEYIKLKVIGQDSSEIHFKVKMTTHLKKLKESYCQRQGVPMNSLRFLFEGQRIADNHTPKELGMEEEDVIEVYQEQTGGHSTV
# LMPTP inh – LMPTP (human) inhibition. recombinant LMPTP-A, OMFP fluorogenic substrate, fluorescence intensity. inhibition, % at 20 µM. hit rate 0.22% among 360,000;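 active = compounds that cut the enzyme signal by at least half of the control window in the single-dose screen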;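 note: plate controls were DMSO wells with enzyme plus substrate for no effect and substrate without enzyme for full effect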
#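 Assay system: LMPTP-A, protein tyrosine phosphatase of low molecular weight / Medium: pH 6.0 Bis-Tris buffer with DTT and Triton X-100 / Schedule: 50 min enzyme reaction at room temperature, protected from light / Measured by: endpoint fluorescence intensity from OMFP dephosphorylation / Read-out basis: % inhibition relative to no-enzyme and uninhibited control wells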
# Beacon interf DR – counter-screen for DNMT1 inhibitors: spectral interference, dose response | 200 tested, under 10 active | IC50, µM | molecular beacon fluorescence | shares compounds with DNMT1 inh; call rule not given here
# DNMT1 inh conf – confirmation of human DNMT1 inhibitors; inhibition, % at 10 µM; shares compounds with DNMT1 inh; AID 602385; DNMT1 molecular beacon HinP1I cleavage, fluorescence; hit rate 8% among 2,300;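 active = average inhibition of at least 30% in the single-concentration confirmation test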
# Beacon interf – beacon fluorescence artifact counter-screen. shares compounds with DNMT1 inh. DNMT1 molecular beacon spectral interference counterscreen, fluorescence 485/520. activation (fluorescence interference), % at 10 µM. hit rate 1% among 2,300;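 active = activation of at least 30% at 10 µM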;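 note: DNMT1 catalytic domain with a HinP1I cleavage step and a FAM/dabcyl DNA beacon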
# * hit, by the source's call; / = no result shown.
SMILES,STEP inh,DNMT1 inh,Scp1 inh,HKDC1 inh,SUMO1-SIM PPI,LMPTP inh,DNMT1 inh conf,Beacon interf,others
COc1ccc(/C=C2\C(=O)NC(=S)N2C(=O)c2ccc(C)cc2)cc1,4.9,-7.0,9.2,15.2,16.2,4.1,/,/,
FC(F)(F)c1ccccc1Cc1c(-c2cccc(Br)c2)nc2ccc(Br)cn12,-0.7,9.1,/,/,-5.4,3.5,/,/,
COc1ccc(CC(=O)Nc2nccs2)cc1OC,1.2,-7.3,-10.5,4.3,3.0,-1.0,/,/,
Cc1cccc(NC(=O)CCc2nc3sc4c(c3c(=O)[nH]2)CCCC4)c1,-2.2,3.6,3.9,-1.5,-0.3,0.1,/,/,
CC(NC(=O)CN1C(=O)NC2(CCCCCC2)C1=O)c1ccccc1 (centres undefined),0.1,6.5,-1.7,-8.7,-4.7,-2.1,/,/,
COc1cc(NC(=O)C(C)(C)C)c(C(=O)OCC(=O)Nc2cc(C)on2)cc1OC,-2.0,11.6,/,/,1.5,-1.0,/,/,
CCCc1cc(=O)oc2cc(C)cc(OCC(=O)N3C[C@H]4C[C@@H](C3)c3cccc(=O)n3C4)c12,-2.9,3.5,/,/,-5.9,0.9,/,/,
O=C(COC(=O)c1ccccc1Cl)NCc1ccco1,2.6,84.6*,39.8,-3.0,6.0,12.2,9.6,4.5,
Cc1cc(C)cc(OCc2nc3ncc(Br)cc3[nH]2)c1,0.6,59.4*,-6.7,-1.8,-1.9,1.5,2.3,1.6,
CCOc1ccc2nc(N3C(=O)C(O)=C(C(=O)c4ccco4)C3c3ccco3)sc2c1 (centres undefined),7.0,36.4,10.4,9.6,-4.6,10.8,/,/,
O=C(CN1C(=O)c2ccccc2C1=O)Nc1ccc(-c2nc3ccccc3o2)cc1,1.8,78.0*,-6.2,-4.5,-5.5,-0.1,2.4,1.9,
COc1ccc(NC(=O)COC(=O)c2c3c(nc4ccccc24)CCCC3)cc1,-0.6,54.6*,1.6,0.5,1.3,0.7,2.2,3.9,
Cc1ccc(-c2cc(-c3ccccc3O)nc(N/N=C/c3cccnc3)n2)cc1,1.8,51.7*,-3.0,-4.4,3.7,2.1,-0.7,-4.0,
Cc1cccc(C)c1-n1nnnc1C1(C)CCC(=O)N1CCCN1CCOCC1 (centres undefined),/,/,/,/,5.6,-0.9,/,/,
O=C(CNC(=O)c1ccc([N+](=O)[O-])cc1)N/N=C\c1ccc(OC(=O)c2ccccc2)cc1,1.1,85.3*,-4.8,-1.1,-6.5,2.2,38.3*,-0.1,Beacon interf DR=>99
CC(=O)Nc1nc2cc([N+](=O)[O-])ccc2s1,2.0,4.8,-3.0,-4.4,-28.6,-1.2,/,/,
Cc1cccc(S(=O)(=O)C(C#N)c2nc3ccccc3nc2N2CC(C)OC(C)C2)c1 (centres undefined),-5.2,-8.8,-3.7,-4.0,-2.9,0.2,/,/,
COc1cccc(-c2[nH]nc3c2C(c2ccoc2)C(C#N)=C(N)O3)c1 (centres undefined),0.6,67.0*,17.1,13.9,17.9,0.5,4.3,1.4,
O=C(COc1ncnc2ccccc12)N1CCN(C(=O)c2ccco2)CC1,4.7,-0.2,0.6,0.4,-2.6,-2.9,/,/,
COc1ccc(N(CC(=O)NCCSCc2ccco2)S(=O)(=O)c2ccccc2)cc1,0.9,76.4*,-13.2,-4.3,-0.4,0.5,4.0,4.8,
Clc1ccc(-c2nnc3sc(-c4ccc(Br)o4)nn23)cc1,3.7,112.5*,-3.6,-2.8,-2.1,-0.6,60.5*,47.8*,
O=C(O)c1cccc(-n2cccc2/C=C/[N+](=O)[O-])c1,20.9,88.6*,85.4*,17.4,67.7*,5.4,5.0,-1.4,
O=C(O)c1ccc(-n2cccc2/C=C2/NC(=O)N(c3ccccc3)C2=O)cc1,72.8*,92.8*,89.0*,8.6,88.6*,26.5,82.9*,-2.8,Beacon interf DR=>99
CCN(CC)S(=O)(=O)c1ccc(-c2nnc(SCC(=O)N3CCc4ccccc43)o2)cc1,1.9,54.2*,-5.2,-6.5,-5.0,-2.6,1.1,-1.8,
COc1ccc(N2C(=O)c3ccccc3NC(=O)C2C(=O)NCCc2ccccc2F)cc1 (centres undefined),/,/,/,/,1.1,0.2,/,/,
SMILES,STEP inh,DNMT1 inh,Scp1 inh,HKDC1 inh,SUMO1-SIM PPI,LMPTP inh,DNMT1 inh conf,Beacon interf,others
CCCCN(C(=O)c1cccc(-n2cccc2)c1)c1c(N)n(CCC)c(=O)[nH]c1=O,7.8,62.4*,69.8*,10.3,12.9,4.4,4.6,6.3,
O=C(NCCCN1CCOCC1)c1cccc(S(=O)(=O)N2CCN(c3ccccc3)CC2)c1,-0.1,1.7,-3.8,3.3,-0.4,0.1,/,/,
COC(=O)c1ccc(N2CCS(=O)(=O)CC2)cc1,-4.9,58.7*,6.6,-4.6,2.6,0.1,1.7,3.5,
CC(=O)NN1C(=O)/C(=C/c2ccc(Br)o2)SC1=S,20.2,87.9*,29.5,-5.8,23.8,1.5,13.1,4.9,
O=C(COC(=O)c1ccc(NS(=O)(=O)c2cccs2)cc1)NCc1ccco1,29.9,92.5*,91.9*,14.4,39.8*,49.6,70.9*,3.3,Beacon interf DR=>99
C=C(C)[C@@H]1CCC2(C(=O)O)CC[C@]3(C)[C@H](CC[C@@H]4[C@@]5(C)CCC(=O)C(C)(C)[C@@H]5CC[C@]43C)[C@@H]12 (some centres undefined),0.9,55.0*,4.4,4.1,2.4,2.1,1.0,-7.8,
Cc1ccccc1OCc1nnc(SCC(=O)NCc2ccco2)n1C,-0.8,4.0,-3.1,-7.9,0.3,-0.6,/,/,
COc1ccccc1CNc1nc(NCc2ccccc2)nc2ccsc12,3.7,2.0,/,/,1.5,17.7,/,/,
O=C(Nc1ccc(N2CCN(c3ccc(C(F)(F)F)cn3)CC2)nc1)c1cccs1,0.9,51.8*,-7.2,-2.0,9.6,2.9,2.7,3.4,
Cc1cc2cc(CNC(=S)Nc3ccc(OC(F)(F)F)cc3)ccc2n1C,-3.3,57.0*,2.9,-3.8,-71.2,1.9,0.8,4.3,
COc1ccc(N(Cc2cc3ccc(C)cc3[nH]c2=O)C(=O)c2ccco2)cc1,0.4,-3.2,-0.4,-3.1,5.0,0.6,/,/,
CC(C)=CCC1=C(OCC(=O)O)C(=O)c2ccccc2C1=O,8.5,70.6*,-4.2,23.2,26.7,6.0,-4.0,1.1,
O=C(NCC1CCCN(Cc2cccc(C(F)(F)F)c2)C1)c1ccc(F)cc1 (centres undefined),-1.6,132.1*,0.2,-8.0,-3.0,-1.0,2.3,-0.1,
COC(=O)C[C@H]1C=C[C@@H](NC(=O)Nc2c(C)noc2C)[C@@H](CO)O1,/,/,/,/,-2.4,-0.6,/,/,

# Screens as filed in PubChem.
